ChEMBL document CHEMBL1141874, “Synthesis and biological evaluation of novel bisheterocycle-containing compounds as potential anti-influenza virus agents” (Bioorg Med Chem Lett, 2005)
Values after ≈ are worked out from the molar mass of the structure shown. Active and inactive are the calls of the source. No cut-off for these calls is given here.

Key:
Influenza A virus [1] = test: Antiviral activity against influenza A H3N2 virus in MDCK cells; assay type: functional, organism-based
Method in brief: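 Confluent MDCK monolayers were infected with influenza A H3N2 (A3 China/15/90) for 2 h at 37 °C. The inoculum was removed and the cells were treated with a range of compound concentrations. CPE was scored once the virus control reached 4+. The concentration giving 50% reduction of virus-induced CPE was found by Reed–Muench interpolation.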

Influenza A virus [2] = test: Cytotoxicity in MDCK cells infected with influenza A H3N2 virus; assay type: functional
Method in brief: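 Confluent MDCK monolayers were infected with influenza A H3N2 (A3 China/15/90) for 2 h at 37 °C, then the inoculum was removed and a range of compound concentrations added. Cultures were read when the virus control reached 4+ CPE. The value is the concentration causing microscopically detectable toxicity in the virus-infected cultures.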

Influenza B virus = test: Inhibitory activity against influenza B virus; assay type: functional, organism-based
[3] = Influenza A virus, H3N2, MDCK, read-out: IC50

Structure (SMILES) | IC50 (Influenza A virus [1]; [3]) | CC50 (Influenza A virus [2]) | Activity (Influenza B virus) | IC50 (Influenza A virus [1]; mdck)
COC(=O)c1nc(-c2csc([C@@H](NC(=O)CCC=C(C)C)C(C)C)n2)oc1C | 37 µg/mL (≈ 91.3 µM) | 577 µg/mL (≈ 1420 µM) | inactive | –
C=CCCC(=O)N[C@H](c1nc(-c2nc(C(=O)OC)c(C)o2)cs1)C(C)C | – | 577 µg/mL (≈ 1530 µM) | inactive | –
COC(=O)c1nc(-c2csc([C@@H](NC(=O)CC3=CCCC3)C(C)C)n2)oc1C | – | 333 µg/mL (≈ 826 µM) | inactive | –
COC(=O)c1nc(-c2csc([C@@H](NC(=O)c3cccc(F)c3)C(C)C)n2)oc1C | > 86.2 µg/mL | > 1000 µg/mL | inactive | –
NC(=O)c1ncn([C@@H]2O[C@H](CO)[C@@H](O)[C@H]2O)n1 [RIBAVIRIN] | 3.73 µg/mL (≈ 15.3 µM) | – | – | –
COC(=O)c1nc(-c2csc([C@@H](NC(=O)CC3=CCCCC3)C(C)C)n2)oc1C | – | 231 µg/mL (≈ 554 µM) | inactive | –
Cc1oc(-c2csc([C@@H](NC(=O)CC3=CCCC3)C(C)C)n2)nc1C(=O)O | 29 µg/mL (≈ 74.5 µM) | 481 µg/mL (≈ 1230 µM) | inactive | –
COC(=O)c1nc(-c2csc([C@@H](NC(=O)c3ccccc3OC)C(C)C)n2)oc1C | 47.7 µg/mL (≈ 111 µM) | 333 µg/mL (≈ 776 µM) | inactive | –
COC(=O)c1nc(-c2csc([C@@H](NC(=O)C3CCC3)C(C)C)n2)oc1C | – | 500 µg/mL (≈ 1320 µM) | inactive | –
COc1ccccc1C(=O)N[C@H](c1nc(-c2nc(C(=O)O)c(C)o2)cs1)C(C)C | 29 µg/mL (≈ 69.8 µM) | 333 µg/mL (≈ 802 µM) | inactive | –
COC(=O)c1coc([C@H](C)NC(=O)c2nc(-c3csc([C@@H](NC(=O)CC=C(C)C)C(C)C)n3)oc2C)n1 | – | 577 µg/mL (≈ 1090 µM) | inactive | –
COC(=O)c1nc(-c2csc([C@@H](NC(=O)C3CCCCC3)C(C)C)n2)oc1C | 43.6 µg/mL (≈ 107 µM) | 144 µg/mL (≈ 356 µM) | inactive | –
COC(=O)c1nc(-c2csc([C@@H](NC(=O)CC=C(C)C)C(C)C)n2)oc1C | 192 µg/mL (≈ 492 µM) | > 1000 µg/mL | inactive | –
COC(=O)c1coc([C@H](C)NC(=O)c2nc(-c3csc([C@@H](NC(=O)C4CCCCC4)C(C)C)n3)oc2C)n1 | – | 144 µg/mL (≈ 266 µM) | inactive | –
CCC(=O)N[C@H](c1nc(-c2nc(C(=O)OC)c(C)o2)cs1)C(C)C | – | 577 µg/mL (≈ 1640 µM) | inactive | –
C/C=C(\C)C(=O)N[C@H](c1nc(-c2nc(C(=O)OC)c(C)o2)cs1)C(C)C | 37 µg/mL (≈ 98.1 µM) | 231 µg/mL (≈ 612 µM) | inactive | –
CCC(=O)N[C@H](c1nc(-c2nc(C(=O)N[C@@H](C)c3nc(C(=O)OC)co3)c(C)o2)cs1)C(C)C | – | 577 µg/mL (≈ 1180 µM) | inactive | –
COC(=O)c1nc(-c2csc([C@@H](NC(=O)C(C)(C)C)C(C)C)n2)oc1C | – | 577 µg/mL (≈ 1520 µM) | inactive | –
COC(=O)c1coc([C@H](C)NC(=O)c2nc(-c3csc([C@@H](NC(=O)c4cccc(F)c4)C(C)C)n3)oc2C)n1 | 77 µg/mL (≈ 139 µM) | 577 µg/mL (≈ 1040 µM) | inactive | –
COC(=O)c1coc([C@H](C)NC(=O)c2nc(-c3csc([C@@H](NC(=O)CC4=CCCCC4)C(C)C)n3)oc2C)n1 | 44.5 µg/mL (≈ 80 µM) | 577 µg/mL (≈ 1040 µM) | inactive | –
COC(=O)c1nc(-c2csc([C@@H](N)C(C)C)n2)oc1C | 259 µg/mL (≈ 876 µM) | 577 µg/mL (≈ 1950 µM) | inactive | –
Cc1oc2nc1C(=O)N[C@@H](C)c1nc(co1)C(=O)N[C@@H](CC(C)C)C(=O)N1CCC[C@H]1C(=O)N[C@@H](C(C)C)c1nc-2cs1 [LEUCAMIDE A] | – | inactive | – | Not Active
